# Columns and labels:
# Type in all cases: functional
# [1] = Growth inhibition of human BE(2)-C cells after 72 hrs y MTT assay
# Procedure, shortened: (§1)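 Cells kept in DMEM with 10% FBS, 10 mM sodium bicarbonate, penicillin, streptomycin and 4 mM glutamine at 37 °C under 5% CO2. Log-phase cells were plated in duplicate at 2500–4000 cells/well. After 24 h, compound in medium was added; analogue stocks were 40 mM in DMSO. Growth was read after 72 h by MTT absorbance at 540 nm in dose-response testing.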
# [2] = Growth inhibition of human SJ-G2 cells after 72 hrs y MTT assay; details: SJ-G2, 72 h; procedure, shortened: as §1
# A-431 = test: Growth inhibition of human A431 cells after 72 hrs y MTT assay; details: A-431, 72 h; procedure, shortened: as §1
# A2780 = test: Growth inhibition of human A2780 cells after 72 hrs y MTT assay; details: A2780, 72 h; procedure, shortened: as §1
# NCI-H460 = test: Growth inhibition of human H460 cells after 72 hrs y MTT assay; details: NCI-H460, 72 h; procedure, shortened: as §1
# DU-145 = test: Growth inhibition of human DU145 cells after 72 hrs y MTT assay; details: DU-145, 72 h; procedure, shortened: as §1
# HT-29 = test: Growth inhibition of human HT-29 cells after 72 hrs y MTT assay; details: HT-29, 72 h; procedure, shortened: as §1
# SW480 = test: Growth inhibition of human SW480 cells after 72 hrs y MTT assay; details: SW480, 72 h; procedure, shortened: as §1
# MCF7 = test: Growth inhibition of human MCF7 cells after 72 hrs y MTT assay; details: MCF7, 72 h; procedure, shortened: as §1
Structure (SMILES),GI50 (A-431) [µM],GI50 (A2780) [µM],GI50 (NCI-H460) [µM],GI50 (DU-145) [µM],GI50 (HT-29) [µM],GI50 (SW480) [µM],GI50 (MCF7) [µM],GI50 [1] [µM],GI50 [2] [µM]
O=C1O[C@H](O)[C@@H]2[C@H]1[C@H]1CC[C@@H]2O1,> 100,> 100,> 100,> 100,14,> 100,> 100,28,15
C/C=C/CO[C@H]1OC(=O)[C@H]2[C@@H]1[C@@H]1CC[C@H]2O1,> 100,57,> 100,> 100,42,93,77,84,55
C#CCCCCO[C@H]1OC(=O)[C@H]2[C@@H]1[C@@H]1CC[C@H]2O1,> 100,> 100,> 100,> 100,51,> 100,> 100,> 100,55
CCCCCO[C@H]1OC(=O)[C@H]2[C@@H]1[C@@H]1CC[C@H]2O1,68,20,> 100,> 100,32,39,27,38,37
CCCCCCO[C@@H]1OC(=O)[C@H]2[C@@H]1[C@@H]1CC[C@H]2O1,> 100,> 100,> 100,> 100,–,> 100,> 100,> 100,–
CCCCCCCCO[C@H]1OC(=O)[C@H]2[C@@H]1[C@@H]1CC[C@H]2O1,72,28,> 100,86,40,49,36,51,45

# Further lines, with some results ahead:
GI50 (A-431) [µM],GI50 (A2780) [µM],GI50 (NCI-H460) [µM],GI50 (DU-145) [µM],GI50 (HT-29) [µM],GI50 (SW480) [µM],GI50 (MCF7) [µM],Structure (SMILES),GI50 [1] [µM],GI50 [2] [µM]
> 100,–,> 100,> 100,–,–,> 100,C=CCO[C@H]1OC(=O)[C@H]2[C@@H]1[C@@H]1CC[C@H]2O1,–,–
> 100,> 100,> 100,> 100,–,> 100,> 100,C=CCO[C@@H]1OC(=O)[C@H]2[C@@H]1[C@@H]1CC[C@H]2O1,> 100,–
> 100,> 100,> 100,> 100,31,> 100,> 100,C/C=C/CO[C@@H]1OC(=O)[C@H]2[C@@H]1[C@@H]1CC[C@H]2O1,63,35
> 100,> 100,> 100,> 100,77,> 100,> 100,CCO[C@H]1OC(=O)[C@H]2[C@@H]1[C@@H]1CC[C@H]2O1,> 100,49
> 100,> 100,> 100,> 100,19,94,> 100,CC(C)O[C@H]1OC(=O)[C@H]2[C@@H]1[C@@H]1CC[C@H]2O1,44,21
> 100,> 100,> 100,> 100,52,> 100,> 100,CC(C)(C)O[C@H]1OC(=O)[C@H]2[C@@H]1[C@@H]1CC[C@H]2O1,> 100,48

# — ChEMBL document CHEMBL2040765, “Synthesis and anticancer activity of a series of norcantharidin analogues” (2012)
